From ChEMBL document CHEMBL4184316 (J Med Chem, 2018) come the findings set out here.

Molecules are shown by their SMILES. The source made the active and inactive calls. The rule behind the calls is not given here.

The test system of data set [1] is HL-60. Kind of data set: Effect on PKM2 levels in human HL60 cells at 2.5 to 10 uM after 20 hrs by Western blot method. The format is functional, cell-based. Background: Immunoblotting shows a protein as a band on a membrane.
Data set [2] relates to HL-60. The data set can be described thus: Antiproliferative activity against human HL60 cells at 5 to 20 uM after 24 hrs in presence of shPKM2 by MTT assay. The data set is classed as functional, cell-based. An outline of the steps: (§1)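 HL60 transduced with lentiviral shPKM2 or shControl (5 μg/mL Polybrene), selected 72 h in 1 μg/mL puromycin. Stable lines treated with compound or DMSO for 24 h, then viability assayed.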
(Formazan colour is commonly taken as a measure of viable cells.)

In data set [3] the test system is HL-60. Kind of data set: Antiproliferative activity against human HL60 cells at 5 to 20 uM after 24 hrs in presence of shControl by MTT assay. The format is functional, cell-based. Put shortly:
as §1

In data set [4] the target is T1, Pyruvate kinase PKM (Homo sapiens, UniProt P14618). Kind of data set: Binding affinity to PKM2 in human HL60 cells at 20 uM after overnight incubation by Western blot method. The format is cell-based. An outline of the steps: (§2)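 HL60 lysate incubated overnight at 4 °C with biotinylated probe, with or without excess free parent compound for competition. Pull-down on streptavidin-agarose, then SDS-PAGE with silver staining, or Western blot with anti-PKM2. Repeated at least three times.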
Target sequence in this assay (P14618 2-531 limits assumed): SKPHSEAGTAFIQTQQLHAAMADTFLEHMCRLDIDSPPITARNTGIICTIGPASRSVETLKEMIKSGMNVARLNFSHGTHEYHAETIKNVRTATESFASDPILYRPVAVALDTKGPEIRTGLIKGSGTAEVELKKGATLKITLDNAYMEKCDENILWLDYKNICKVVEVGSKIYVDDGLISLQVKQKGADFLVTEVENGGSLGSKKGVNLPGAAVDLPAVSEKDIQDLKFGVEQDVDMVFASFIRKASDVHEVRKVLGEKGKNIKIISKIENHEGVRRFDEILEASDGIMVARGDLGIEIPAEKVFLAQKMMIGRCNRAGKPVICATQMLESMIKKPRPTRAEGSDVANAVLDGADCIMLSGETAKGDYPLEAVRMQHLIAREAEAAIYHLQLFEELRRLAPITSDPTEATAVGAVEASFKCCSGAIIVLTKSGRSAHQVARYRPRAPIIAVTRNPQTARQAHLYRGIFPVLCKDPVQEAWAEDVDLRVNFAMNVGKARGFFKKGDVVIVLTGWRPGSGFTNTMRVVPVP

Data set [5] deals with T1, Pyruvate kinase PKM. The data set can be described thus: Binding affinity to recombinant human PKM1 expressed in Escherichia coli BL21 after overnight incubation by Western blot method. An outline of the steps: (§3)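 Recombinant PKM1 or PKM2 incubated overnight at 4 °C with biotinylated probe. Biotin adduct detected by Western blot with streptavidin-HRP; loading checked by anti-PKM1/PKM2 blot. Repeated at least three times.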
Target sequence in this assay (P14618 2-531 limits assumed): as above

Data set [6] has as its system Pyruvate kinase PKM (Homo sapiens), P14618 [C424S]. The data set can be described thus: Binding affinity to recombinant human PKM2 C424S mutant expressed in Escherichia coli BL21 after 60 mins by Western blot method.
Data set [7] addresses T1, Pyruvate kinase PKM. The data set can be described thus: Irreversible binding affinity to recombinant human PKM2 expressed in Escherichia coli BL21 assessed as ratio of Kact to Ki. An outline of the steps:
(§4)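 PKM2 (0.25 μM) incubated with biotinylated probe (20 μM, and other concentrations) for varying times. Time-dependent binding curves fitted for observed rate constants (Kobs) at each concentration. Kobs plotted against concentration to derive kact and Ki under an irreversible-binding model.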
Target sequence in this assay (P14618 2-531 limits assumed): as above

The target in data set [8] is T1, Pyruvate kinase PKM. The data set can be described thus: Binding affinity to recombinant human PKM2 at C424 residue expressed in Escherichia coli BL21 after 60 mins by Western blot method.
Target sequence in this assay (P14618 2-531 limits assumed): as above
Data set [9] addresses T1, Pyruvate kinase PKM. The data set can be described thus: Binding affinity to recombinant human PKM2 expressed in Escherichia coli BL21 after overnight incubation by Western blot method. Put shortly:
as §3
Target sequence in this assay (P14618 2-531 limits assumed): as above

For data set [10], the target named is T1, Pyruvate kinase PKM. Kind of data set: Irreversible binding affinity to recombinant human PKM2 expressed in Escherichia coli BL21. Put shortly:
as §4

Data set [11] concerns the target T1, Pyruvate kinase PKM. Kind of data set: Binding affinity to PKM2 in human HL60 cells at 20 uM after overnight incubation in presence of 200 to 400 uM MCL by silver staining-based streptavidin-agarose pull-down assay. The format is cell-based. An outline of the steps: as §2
Target sequence in this assay (P14618 2-531 limits assumed): as above
Data set [12] has as its target T1, Pyruvate kinase PKM. Kind of data set: Binding affinity to PKM2 in human HL60 cells at 20 uM after overnight incubation by silver staining-based streptavidin-agarose pull-down assay. The format is cell-based. An outline of the steps: as §2
Data set [13] has as its target T1, Pyruvate kinase PKM. Kind of data set: Irreversible binding affinity to recombinant human PKM2 expressed in Escherichia coli BL21 at 20 uM incubated for 2 to 150 mins. Put shortly:
as §4

The nature of data set [14]: Toxicity in zebrafish embryo xenografted with human HL60 cells assessed as mortality at 20 ug/ml relative to control. The format is organism-based, Danio rerio. Particulars: read-out: Activity. Put shortly: (§5)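 Zebrafish embryos at 2 dpf were injected in the yolk sac with about 300 HL60 cells prelabelled with CM-Dil. Nine injected groups were then exposed to drug at a range of dosages for 3 days, with saline as the negative control. Survival and mortality were scored against the control group, and treated versus control animals were compared by Kaplan–Meier analysis.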
Background: Xenograft models place foreign cells or tissue in a host animal.

For data set [15], the system named is HL-60. The data set can be described thus: Antitumor activity against human HL60 cells xenografted in zebrafish embryo assessed as inhibition of cell proliferation at 10 ug/ml measured after 3 days of incubation by CM-Dil staining-based microscopic method relative to control. The format is functional. Put shortly:
(§6)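 HL60 cells labelled with CM-Dil; about 300 cells injected into yolk sac of embryos at 2 dpf. Embryos kept in compound (1, 3, 10 μg/mL), cytarabine 200 μg/mL or saline for 3 days. Embryos showing dissemination counted by microscopy, 15 larvae per group. Average ± SD of three independent assays; unpaired Student's t test.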

Data set [16] can be described thus: Toxicity in zebrafish embryo xenografted with human HL60 cells assessed as survival rate at <= 10 ug/ml treated for 3 days relative to control. The data set is classed as organism-based, Danio rerio. An outline of the steps:
as §5

Data set [17] concerns HL60/ADR. The data set can be described thus: Antiproliferative activity against human HL60/ADR cells after 48 hrs by MTT assay. The format is functional, cell-based. An outline of the steps: (§7)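 Cells exposed to a range of concentrations for 48 h; proliferation by MTT. Mean ± SEM of six independent experiments. Resistant lines (HL-60/ADR, K562/ADR) held in ADR (printed as 1 μmol/mL) for 10–28 days, then 10 days drug-free before use. SW1990 and SH-SY5Y in DMEM + 10% FBS; leukemia lines in medium with 12% FBS. Vehicle 0.1% DMSO.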

Data set [18] concerns SW1990. The data set can be described thus: Antiproliferative activity against human SW1990 cells after 48 hrs by MTT assay. The data set is classed as functional, cell-based. Put shortly: as §7
The subject of data set [19] is HL-60. Kind of data set: Antiproliferative activity against human HL60 cells after 48 hrs by MTT assay. The data set is classed as functional, cell-based. Put shortly:
as §7

The subject of data set [20] is K562. Kind of data set: Antiproliferative activity against human K562 cells after 48 hrs by MTT assay. The data set is classed as functional, cell-based. An outline of the steps:
as §7

The nature of data set [21]: (§8) Antiproliferative activity against human K562/G cells after 48 hrs by MTT assay. The data set is classed as functional, cell-based. Particulars: K562, 48 h. An outline of the steps:
as §7

Data set [22] is filed under the species Homo sapiens. The description is as §8. The format is functional, cell-based. Put shortly: as §7
Data set [23] relates to HL-60. Kind of data set: Antitumor activity against human HL60 cells xenografted in zebrafish embryo assessed as decrease in cell dissemination measured after 3 days of incubation by CM-Dil staining-based microscopic method. The format is functional. An outline of the steps: as §6
In data set [24] the test system is K562/Adr. Kind of data set: Antiproliferative activity against human K562/ADR cells after 48 hrs by MTT assay. The data set is classed as functional, cell-based. An outline of the steps: as §7
For data set [25], the system named is HL-60. The data set can be described thus: Antitumor activity against human HL60 cells xenografted in zebrafish embryo assessed as inhibition of cell migration at 10 ug/ml measured after 3 days of incubation by CM-Dil staining-based microscopic method relative to control. The data set is classed as functional. An outline of the steps: as §6
Data set [26] concerns SH-SY5Y. The data set can be described thus: Antiproliferative activity against human SH-SY5Y cells after 48 hrs by MTT assay. The data set is classed as functional, cell-based. Put shortly: as §7
In data set [27] the test system is HL-60. The data set can be described thus: Antitumor activity against human HL60 cells xenografted in zebrafish embryo assessed as inhibition of cell migration at 200 ug/ml measured after 3 days of incubation by CM-Dil staining-based microscopic method relative to control. The format is functional. An outline of the steps:
as §6

For data set [28], the system named is HL-60. Kind of data set: Antitumor activity against human HL60 cells xenografted in zebrafish embryo assessed as inhibition of cell proliferation at 200 ug/ml measured after 3 days of incubation by CM-Dil staining-based microscopic method relative to control. The format is functional. Put shortly: as §6

Pyruvate kinase PKM (Homo sapiens), P14618 [C424S], sequence (P14618 whole entry C424S): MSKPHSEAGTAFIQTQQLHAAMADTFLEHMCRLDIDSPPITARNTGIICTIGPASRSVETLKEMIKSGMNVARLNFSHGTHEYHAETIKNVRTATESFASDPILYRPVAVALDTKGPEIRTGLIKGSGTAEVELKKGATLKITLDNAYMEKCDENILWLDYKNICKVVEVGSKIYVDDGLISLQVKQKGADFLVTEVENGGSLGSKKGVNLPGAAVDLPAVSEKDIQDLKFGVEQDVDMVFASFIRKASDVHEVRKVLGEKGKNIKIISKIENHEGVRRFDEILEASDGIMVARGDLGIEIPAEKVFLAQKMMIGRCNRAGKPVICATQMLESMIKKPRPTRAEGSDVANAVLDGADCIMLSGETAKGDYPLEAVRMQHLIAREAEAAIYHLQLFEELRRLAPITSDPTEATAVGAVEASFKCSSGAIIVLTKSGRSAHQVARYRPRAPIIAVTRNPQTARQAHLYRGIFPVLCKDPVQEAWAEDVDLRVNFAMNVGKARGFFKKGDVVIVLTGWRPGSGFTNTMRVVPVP

In the case of `C=C1C(=O)O[C@H]2[C@H]1CCC(C)=C1CC[C@@](C)(O)[C@@H]12`, the outcome in data set [1] and in [2] was inactive. Further, the outcome in [3] was Active.

Turning to `C=C1C(=O)O[C@H]2[C@H]1CCC(C)=C1CC[C@@](C)(OC(=O)CCCc3cn(CCOCCOCCOCCNC(=O)CCCC[C@H]4SC[C@H]5NC(=O)N[C@H]54)nn3)[C@@H]12`, the outcome in data set [4], in [8], in [9] and in [12] was Active. In addition, the result in data set [5], in data set [6] and in [11] was inactive. Also, in data set [7], the Ratio came out at 1.03 ×10⁴ /M/s. Also, the Kact in [10] is 0.031 min⁻¹. Further, the Ki in [10] worked out at 0.05 µM. The K in data set [13] came to 0.033 min⁻¹. For the same compound, the Activity result in [13] (TDE = time-dependent effect) was “Tde”.

In the case of `CC1=C2CC[C@@](C)(O)[C@@H]2[C@H]2OC(=O)[C@@H](CN(C)C)[C@@H]2CC1.O=C(O)/C=C/C(=O)O`, the mortality at 20 ug/ml in [14] was found to be 80%. For the same compound, the “inhibition (INH)” value in data set [15] was 56.44%; in [25], 58.1%. Moreover, the survival at 72 h in [16] stood at 100%. The Activity result in data set [17], in [18], in data set [19], in data set [20], in [22] and in data set [23] was “Dose-dependent effect” each time. In addition, the Activity result in data set [24] and in data set [26] was “Dose-dependent effect” in each case. Besides, the IC50 (as a rule, the concentration needed to halve the response being measured) in data set [17] was in the range of 3.9 to 16.2 µM; in data set [18] (SW1990, 48 h) it was 3.9 to 16.2 µM; in data set [19] (HL-60, 48 h), 3.9 to 16.2 µM; in data set [20] (K562, 48 h), 3.9 to 16.2 µM; in data set [21] it was 3.9 to 16.2 µM; in data set [24] it was 3.9 to 16.2 µM. For the same compound, in [26], the concentration for half-maximal inhibition (IC50) was 3.9 to 16.2 µM. Moreover, the IC90 – broadly, the concentration needed for an effect of 90% – in data set [17] was 16.4 to 54.1 µM; in data set [18] (SW1990, 48 h) it was 16.4 to 54.1 µM; in data set [19] (HL-60, 48 h) it was 16.4 to 54.1 µM; in [20] (K562, 48 h) it was 16.4 to 54.1 µM; in [21], 16.4 to 54.1 µM; in data set [24], 16.4 to 54.1 µM. Further, the 90% effect concentration (IC90) in [26] lay within 16.4 to 54.1 µM.

Consider `CC1=C2CC[C@@](C)(OC(=O)CCCc3cn(CCOCCOCCOCCNC(=O)CCCC[C@H]4SC[C@H]5NC(=O)N[C@H]54)nn3)[C@@H]2[C@H]2OC(=O)[C@@H](C)[C@@H]2CC1`, for which the result in data set [12] was inactive.

Regarding `Nc1ccn([C@@H]2O[C@H](CO)[C@@H](O)[C@@H]2O)c(=O)n1` [CYTARABINE], the “inhibition (INH)” value in data set [27] was 44.04%; in [28], 43.28%.
